Measured values reported in ChEMBL document CHEMBL3272253, “Relationship of molecular structure to in vivo scintigraphic distribution patterns of carbon-11 labeled compounds. 3. (11C)Hydantoins” (J Med Chem, 1976).
Values belong to the compound of their own block, whether it stands above or below them.

Legend:
Type in all cases: ADME, organism-based, Canis lupus familiaris
Settings in all cases: in vivo; call rule not given here
Canis familiaris [1] = test: Drug level in iv dosed dog after 5 to 30 mins by gamma-scintillation counting analysis
Procedure, shortened: (§1)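 Carbon-11-labeled hydantoin, 1–59 mCi of final product, dissolved in 1–1.5% aqueous NaOH and given iv to dogs. Distribution imaged serially for up to 2 hr or more with a scintillation camera fitted with a pinhole collimator (1-cm hyperbolic aperture), with whole-body scintiphotos at about 5 and 30 min. Readout is qualitative to semiquantitative; no coincidence imaging.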

[2] = Drug level in iv dosed dog lung after 5 to 30 mins by gamma-scintillation counting analysis; procedure, shortened: as §1
Liver [3] = test: Drug level in iv dosed dog liver after 5 to 30 mins by gamma-scintillation counting analysis; procedure, shortened: as §1
Nucleic Acid [4] = test: Ratio of drug level in iv dosed dog brain to temporal muscle after 73 mins by gamma-scintillation counting analysis
Procedure, shortened: (§2)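 Dogs were dosed iv with 11C-labeled hydantoin. Tissues and fluids were collected at necropsy 73 or 80 min post-dose and counted at fixed geometry in front of a thallium-activated NaI scintillation detector. Values are cpm/g of tissue divided by cpm/g of temporal muscle.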

Nucleic Acid [5] = test: Ratio of drug level in iv dosed dog lung to temporal muscle after 73 mins by gamma-scintillation counting analysis; procedure, shortened: as §2
Nucleic Acid [6] = test: Ratio of drug level in iv dosed dog washed heart to temporal muscle after 73 mins by gamma-scintillation counting analysis
Procedure, shortened: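 [11C]-labeled hydantoin, from carrier-free [11C]HCN, given intravenously to dogs. Heart washed and taken at necropsy 73 min after dosing, along with temporal muscle. Tissues were counted at fixed geometry before a thallium-activated NaI scintillation detector. Value is cpm/g washed heart divided by cpm/g temporal muscle.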

Nucleic Acid [7] = test: Ratio of drug level in iv dosed dog liver to temporal muscle after 73 mins by gamma-scintillation counting analysis; procedure, shortened: as §2
Nucleic Acid [8] = test: Ratio of drug level in iv dosed dog bile to temporal muscle after 73 mins by gamma-scintillation counting analysis; procedure, shortened: as §2
Nucleic Acid [9] = test: Ratio of drug level in iv dosed dog spleen to temporal muscle after 73 mins by gamma-scintillation counting analysis; procedure, shortened: as §2
Nucleic Acid [10] = test: Ratio of drug level in iv dosed dog stomach to temporal muscle after 73 mins by gamma-scintillation counting analysis; procedure, shortened: as §2
Nucleic Acid [11] = test: Ratio of drug level in iv dosed dog pancreas to temporal muscle after 73 mins by gamma-scintillation counting analysis; procedure, shortened: as §2
Nucleic Acid [12] = test: Ratio of drug level in iv dosed dog kidney to temporal muscle after 73 mins by gamma-scintillation counting analysis; procedure, shortened: as §2
Nucleic Acid [13] = test: Ratio of drug level in iv dosed dog blood to temporal muscle after 73 mins by gamma-scintillation counting analysis; procedure, shortened: as §2
Nucleic Acid [14] = test: Ratio of drug level in iv dosed dog mesenteric fat to temporal muscle after 73 mins by gamma-scintillation counting analysis; procedure, shortened: as §2
Nucleic Acid [15] = test: Ratio of drug level in iv dosed dog urine to temporal muscle after 73 mins by gamma-scintillation counting analysis; procedure, shortened: as §2
Nucleic Acid [16] = test: Ratio of drug level in iv dosed dog cerebrospinal fluid to temporal muscle after 73 mins by gamma-scintillation counting analysis; procedure, shortened: as §2
[17] = Drug level in iv dosed dog kidney after 5 to 30 mins by gamma-scintillation counting analysis; procedure, shortened: as §1
[18] = Drug excretion in iv dosed dog urine after 5 to 30 mins by gamma-scintillation counting analysis; procedure, shortened: as §1
[19] = Drug level in iv dosed dog vein by gamma-scintillation counting analysis; procedure, shortened: as §1
[20] = Drug level in iv dosed dog lung by gamma-scintillation counting analysis; procedure, shortened: as §1
Liver [21] = test: Drug level in iv dosed dog liver by gamma-scintillation counting analysis; procedure, shortened: as §1
Canis familiaris [22] = test: Drug level in iv dosed dog by gamma-scintillation counting analysis; procedure, shortened: as §1
[23] = Drug level in iv dosed dog kidney by gamma-scintillation counting analysis; procedure, shortened: as §1
[24] = Drug excretion in iv dosed dog urine by gamma-scintillation counting analysis; procedure, shortened: as §1
Brain = test: Drug level in iv dosed dog brain by gamma-scintillation counting analysis; procedure, shortened: as §1

SMILES: CC1(c2ccccc2)NC(=O)N[11C]1=O (configuration not stated)
Drug uptake (Canis familiaris [1]): Active

SMILES: CCC1(c2ccccc2)NC(=O)N[11C]1=O (configuration not stated)
Drug uptake (Canis familiaris [1]): Active | Drug uptake [2]: Active | Drug uptake (Liver [3]): Active | Ratio (Nucleic Acid [4]): 1.25 | Ratio (Nucleic Acid [5]): 0.75 | Ratio (Nucleic Acid [6]): 1 | Ratio (Nucleic Acid [7]): 1.33 | Ratio (Nucleic Acid [8]): 1.58 | Ratio (Nucleic Acid [9]): 1.25 | Ratio (Nucleic Acid [10]): 0.92 | Ratio (Nucleic Acid [11]): 1.67 | Ratio (Nucleic Acid [12]): 1.25 | Ratio (Nucleic Acid [13]): 1 | Ratio (Nucleic Acid [14]): 0.75 | Ratio (Nucleic Acid [15]): 0.67 | Ratio (Nucleic Acid [16]): 2.67

SMILES: O=C1N[11C](=O)C2(CCCCCCC2)N1
Drug uptake (Brain): Not Active

SMILES: O=C1N[11C](=O)C2(N1)c1ccccc1-c1ccccc12
Drug uptake (Brain): Not Active

SMILES: O=C1N[11C](=O)C2(CCCc3ccccc32)N1 (configuration not stated)
Drug uptake (Brain): Not Active

Now from value to compound:

Drug uptake (Canis familiaris [1]): Active
SMILES: CCCC1(c2ccccc2)NC(=O)N[11C]1=O (configuration not stated)

Drug uptake (Canis familiaris [1]): Active | Drug uptake [17]: Active | Drug excretion [18]: metabolite_detected
SMILES: O=C(O)CCC1(c2ccccc2)NC(=O)N[11C]1=O (configuration not stated)

Drug uptake [19]: Active | Drug uptake [20]: Active | Drug uptake (Liver [21]): Active | Drug uptake (Canis familiaris [22]): Active | Drug uptake [23]: Active | Drug excretion [24]: metabolite_detected
SMILES: O=C1N[11C](=O)C2(CCCCC2)N1

Drug uptake (Liver [21]): Active | Drug uptake (Brain): Active
SMILES: O=C1N[11C](=O)C2(CCCCCC2)N1
